Source: PubChem (The Scripps Research Institute Molecular Screening Center)
In the library only some 1.9% were active in any assay of this set; here they are far more common.
DDE Tn7 FP inh: inhibitors of Tn7 peptide binding to fibrin DD(E), primary screen, biochemical, fluorescence polarization, human fibrin, Tn7 probe; Fibrinogen beta chain (Homo sapiens), P02675; FP displacement of FITC-Tn7 peptide from fibrin DD(E); 0% = median of compound wells per plate; inhibition, % at 8.3 µM; 370,000 tested, 0.13% active; AID 720508, 2013;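 active = inhibition above the mean of compounds falling within the control limits plus 3 SD of them, cut at about 14% in these data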;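 also: 0% = plate median of compound wells and 100% = 10 µM Aha-Tn7 peptide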
Target sequence (P02675 whole entry, looked up): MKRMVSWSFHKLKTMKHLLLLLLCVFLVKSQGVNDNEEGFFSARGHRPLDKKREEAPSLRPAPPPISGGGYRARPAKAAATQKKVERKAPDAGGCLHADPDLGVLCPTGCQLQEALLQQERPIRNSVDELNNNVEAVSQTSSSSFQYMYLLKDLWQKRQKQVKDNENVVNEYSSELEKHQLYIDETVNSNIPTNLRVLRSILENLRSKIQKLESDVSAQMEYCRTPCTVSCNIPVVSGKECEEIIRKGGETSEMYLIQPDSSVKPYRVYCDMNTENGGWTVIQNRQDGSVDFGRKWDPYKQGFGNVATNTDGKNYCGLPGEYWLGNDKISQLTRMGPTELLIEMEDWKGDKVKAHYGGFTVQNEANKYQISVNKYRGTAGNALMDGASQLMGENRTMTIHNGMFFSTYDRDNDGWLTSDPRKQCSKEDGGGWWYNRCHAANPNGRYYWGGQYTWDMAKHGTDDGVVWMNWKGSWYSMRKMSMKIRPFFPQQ
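System: human fibrin DD(E); quantity: Fibrin-DD(E) at 2 µM final; also added: fluorescent Tn7 probe at 0.1 µM; compound dosing: single nominal test concentration of 8.3 µM per compound; schedule: 10 min preincubation, 3 h with tracer, room temperature; detection: fluorescence polarization of the labelled Tn7 tracer; repeats: one replicate per compound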
TDP2 absorb: human TDP2 enzyme inhibitors, primary screen, biochemical, epi absorbance, recombinant enzyme | AID 720702, 2013 | T5PNP hydrolysis, p-nitrophenol absorbance 415 nm | Tyrosyl-DNA phosphodiesterase 2 (Homo sapiens), O95551 | inhibition, % at 12.8 µM | 370,000 tested, 0.34% active;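 active = inhibition above the mean of all tested compounds plus 3 SD, set per campaign, cut at about 25% in these data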;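 also: 0% = DMSO with enzyme and 100% = buffer with substrate but no TDP2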
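System – recombinant human TDP2 · Quantity – TDP2 enzyme at 120 nM final · Doses – single concentration, 12.8 µM nominal, with 1% DMSO · Incubation – 2 h at 37 °C · Measured by – epi absorbance of p-nitrophenol freed from T5PNP by hydrolysis · Read-out – % inhibition relative to enzyme-containing and enzyme-free wells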
DDE Tn6 FP inh: inhibitors of Tn6 peptide binding to fibrin DD(E), primary screen, biochemical, fluorescence polarization, human fibrin, Tn6 probe | AID 720509, 2013 | Fibrin DD(E) TRITC-Tn6 fluorescence polarization displacement | 370,000 tested, 0.21% active | Fibrinogen beta chain (Homo sapiens), P02675 | inhibition, % at 8.3 µM;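 active = inhibition above a per-campaign cutoff: mean of compounds within control limits plus 3 SD, cut at about 15% in these data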;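 also: 0% = median of all compound wells on the plate and 100% = blocking peptide control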
UHRF1 MBD2 ctr: UHRF1 methylated DNA binding inhibitors, primary screen, counter-screen for MBD2 inhibitor project, biochemical, TR-FRET, human UHRF1, single concentration | E3 ubiquitin-protein ligase UHRF1 (Homo sapiens), Q96T88 | UHRF1 binding to methylated oligo | inhibition, % at 4.4 µM | 370,000 tested, 0.75% active; in the data active = inhibition above about 21%;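 also: UHRF1 SRA domain binding a hemimethylated CpG hairpin DNA probe; 0% = median of test compound wells and 100% = reference inhibitor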
MBD2 DNA inh: inhibitors of MBD2 binding to methylated DNA, primary screen, biochemical, TR-FRET, DNA-binding domain, human. inhibition, % at 4.4 µM. 370,000 tested, 0.31% active. AID 686964, 2013. MBD2 binding to methylated oligonucleotide. Methyl-CpG-binding domain protein 2 (Homo sapiens), Q9UBB5; in the data active = inhibition above about 13%
LEDGF integ inh: blockers of LEDGF/p75-dependent integrase strand transfer – biochemical, TR-FRET, high throughput, primary screen; TR-FRET IN-LEDGF/p75 DNA integration, Eu/Cy5; 370,000 tested, 0.64% active; HIV-1 integrase (with human LEDGF/p75); inhibition, % at 3.7 µM;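 active = inhibition above the screen-wide mean plus 3 SD, cut at about 13% in these data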;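 also: signal is the Cy5 over europium emission ratio at 671 and 618 nm; 0% = plate median of compound wells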
IN multimer up: HIV-1 IN multimer formation enhancers, counter-screen for LEDGF/p75 integration inhibitor project, biochemical, TR-FRET; shares compounds with LEDGF integ inh; TR-FRET HIV-1 integrase multimerization; activation, % at 7.7 µM; 2,000 tested, 17% active; in the data active = activation above about 8.9%
TRFRET interf: TR-FRET optical interference artefacts, confirmation, artefact control for LEDGF/p75-dependent integration inhibitor project, biochemical, HIV-1 IN multimerization. shares compounds with LEDGF integ inh. 2,000 tested, under 10 active. TR-FRET optical interference counterscreen. inhibition, % at 7.7 µM;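 active = inhibition above the mean over all tested compounds plus 3 SD, which no compound reached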;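 also: 0% = integrase with antibodies and DMSO and 100% = antibodies without integrase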
IN-LEDGF confirm: inhibitors of HIV-1 IN-LEDGF/p75 DNA integration, confirmation, biochemical, TR-FRET | shares compounds with LEDGF integ inh | TR-FRET LEDGF/p75-dependent HIV-1 integration | inhibition, % at 3.7 µM | 2,000 tested, 36% active; in the data active = inhibition above about 14%
* = called active by the depositor; nt = no result shown.

SMILES	DDE Tn7 FP inh	TDP2 absorb	DDE Tn6 FP inh	UHRF1 MBD2 ctr	MBD2 DNA inh	LEDGF integ inh	IN multimer up	TRFRET interf	IN-LEDGF confirm
Cc1ccc(S(=O)(=O)N(C)CC(=O)Nc2ccc(C)cn2)cc1	9	0	-8	1	7	-3	nt	nt	nt
COc1cc2c(NCCCCCO)ncnc2c(OC)c1OC	0	1	5	1	0	1	nt	nt	nt
Clc1ccc(Nc2nc(-c3ccncc3)cs2)cc1	6	-1	9	0	-2	-2	nt	nt	nt
O=C(O)CC(CCc1ccccc1)OC1OC(CO)C(O)C(O)C1O (centres undefined)	1	5	-2	15	12	85*	87*	-441	92*
CC(=O)c1ccc(-n2c(-c3cc(-c4ccco4)[nH]n3)n[nH]c2=S)cc1	4	-2	11	0	-3	4	nt	nt	nt
Cc1ccc(C2/C(=C(/O)c3ccc(Br)cc3)C(=O)C(=O)N2Cc2ccco2)o1 (centres undefined)	-4	5	2	2	-5	15*	0	-2	16*
c1ccc(CNc2ccc(N3CCOCC3)cc2)cc1	5	10	3	0	0	15*	2	-10	-6
COc1cc(/C=N/NC(=O)c2cccs2)ccc1OCc1ccccc1	5	-4	-7	3	7	6	nt	nt	nt
C[C@H](O)[C@@H]1C(=O)N2CCc3c([nH]c4c(-c5ccccc5)cccc34)[C@@H]2C[C@@H]1N(C)C(=S)Nc1ccc(C#N)cc1	4	-4	-2	-1	3	-2	nt	nt	nt
COC(=O)[C@]12C[C@H](CC(=O)N3CCCC3)C(=O)N(CCC3=CCCCC3)C1=C[C@H](C(C)(C)C)O[C@@H]2C	0	-5	0	2	1	-3	nt	nt	nt
N#CC1=C(N)n2c(s/c(=C\c3cccs3)c2=O)=C(C#N)C1c1cccs1 (centres undefined)	-4	-7	-1	9	9	11	nt	nt	nt
O=C(/C=C/c1ccco1)Nc1sc2c(c1C(=O)O)CCC2	0	15	-9	33*	8	21*	3	-9	-3
Cc1ccc(C)c(N2CCN(C(=O)c3ccc4nc(-c5ccco5)c(-c5ccco5)nc4c3)CC2)c1	5	-8	-5	0	-10	40*	4	-14	22*
O=c1oc(/C=C/c2ccco2)nc2sc3c(c12)CCC3	-4	0	-7	40*	12	25*	1	-4	2
Cc1cccc(Cn2cc(CN3CC(N(C)CCCOC(=O)c4cc5ccccc5o4)CS3(=O)=O)nn2)c1 (centres undefined)	0	5	-12	12	0	3	nt	nt	nt
O=C(COC(=O)/C=C/c1ccco1)Nc1ccccc1	1	4	8	4	1	4	nt	nt	nt
O=C(CSc1ncccn1)Nc1ncc(C(F)(F)F)cc1Cl	7	3	2	-1	-1	82*	0	-1	4
Nc1ccccc1C(O)(Cc1ccccc1)c1ccccc1 (centres undefined)	-3	4	6	2	2	87*	0	1	-3
CSc1ncccc1C(=O)N1CCCC(C(=O)c2ccc3ccccc3c2)C1 (centres undefined)	1	7	-2	11	5	15*	0	1	4
COC(=O)Cc1ccc(NC(=S)Nc2ccc(N3CCOCC3)cc2)cc1	0	15	6	-1	-1	14*	1	-6	-3
O=C(NCc1ccco1)c1cc2ccc(O)cc2oc1=O	0	-6	4	8	-2	30*	20*	-99	19*
CC1C/C(=C/c2cccs2)C(=O)/C(=C/c2cccs2)C1 (centres undefined)	-8	-17	-3	28*	2	29*	0	2	5
CCN(C[C@H]1N[C@@](CC)(C(=O)OC)[C@H]2C(=O)N(Cc3ccccc3)C(=O)[C@@H]12)C(=O)Nc1ccc(C(F)(F)F)cc1	-3	2	0	1	3	66*	-2	10	-5
Nc1[nH]c(C(=O)c2ccccc2)c(-c2ccccc2C(F)(F)F)c1C(=O)c1c[nH]c2ccccc12	-3	-4	6	-3	-3	2	nt	nt	nt
O=[N+]([O-])c1ccccc1/C=C/C=Nn1c(-c2ccc(F)cc2)n[nH]c1=S	-10	-7	0	-1	2	7	nt	nt	nt
SMILES	DDE Tn7 FP inh	TDP2 absorb	DDE Tn6 FP inh	UHRF1 MBD2 ctr	MBD2 DNA inh	LEDGF integ inh	IN multimer up	TRFRET interf	IN-LEDGF confirm
Cc1ccc(C)c(S(=O)(=O)N2CCCOC2CNC(=O)C(=O)NCc2ccco2)c1 (centres undefined)	0	0	4	1	-4	0	nt	nt	nt
CCC1CCCCN1CCCNC(=O)c1cn(C)c2ccc(S(=O)(=O)N3CCOCC3)cc2c1=O (centres undefined)	1	-5	2	2	4	-4	nt	nt	nt
CC(C)(C)c1ccc(S(=O)(=O)NCCc2ccncc2)cc1	-2	0	7	-4	-9	-1	nt	nt	nt
CN(C)c1ccc(C=c2c3ccccc3n3c2cc(-c2ccc(Cl)cc2)[n+]3C)cc1	1	12	-16	19	5	4	nt	nt	nt
Cc1ccccc1N1CCN(CCCCN2C(=O)C3CCCN3C2=O)CC1 (centres undefined)	-8	-1	10	-5	0	-1	nt	nt	nt
CCN1CCN(C(c2ccccc2)c2nnnn2Cc2ccc3c(c2)OCO3)CC1 (centres undefined)	-5	0	1	3	3	25*	-1	6	3
